Data: ChEMBL document CHEMBL4261631, “Synthetic thiosemicarbazones as a new class of Mycobacterium tuberculosis protein tyrosine phosphatase A inhibitors” (Bioorg Med Chem, 2018)

What was measured:
[1] = biological target: T1, Low molecular weight protein-tyrosine phosphatase A (Mycobacterium tuberculosis) (UniProt P9WIA1); test: Inhibition of recombinant Mycobacterium tuberculosis PtpA at 25 uM using p-nitrophenyl phosphate as substrate preincubated for 10 mins followed by substrate addition and measured every minute for 10 mins by UV-VIS spectrophotometric analysis
T1 sequence (whole entry): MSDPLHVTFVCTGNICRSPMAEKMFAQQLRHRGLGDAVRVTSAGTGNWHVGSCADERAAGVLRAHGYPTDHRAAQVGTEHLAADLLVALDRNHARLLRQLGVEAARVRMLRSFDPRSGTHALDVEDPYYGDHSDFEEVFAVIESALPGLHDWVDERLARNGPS
Outline: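 Single-point screen at 25 µM final (from 1 mM DMSO stock, 2.5% DMSO final). 50 nM recombinant Mtb PtpA in 20 mM imidazole pH 7.0, premixed with compound 10 min at 37 °C. Reaction started with 10 mM pNPP. A410 read each min for 10 min at 37 °C. Residual activity from absorbance difference 7 min minus 2 min versus no-inhibitor wells. Triplicate.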

[2] = biological target: T2, Low molecular weight protein-tyrosine phosphatase A (Mycobacterium tuberculosis, UniProt P9WIA1); test: Inhibition of recombinant Mycobacterium tuberculosis PtpA using p-nitrophenyl phosphate as substrate preincubated for 10 mins followed by substrate addition and measured every minute for 10 mins by UV-VIS spectrophotometric analysis
T2 sequence (P9WIA1 whole entry): T1 sequence (whole entry)
Outline: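 Recombinant Mtb PtpA at 50 nM in 20 mM imidazole pH 7.0, premixed with inhibitor (0.5–50 µM, DMSO ≤4% v/v) 10 min at 37 °C. Started with 10 mM pNPP. A410 read each min for 10 min at 37 °C. Residual activity from 7 min minus 2 min absorbance versus no-inhibitor wells. IC50 by linear regression of % inhibition versus concentration. Triplicate, mean ± SD of three experiments.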

COc1ccc(NC(=S)N/N=C/c2ccccc2)cc1
inhibition [1]: 0%

Cc1ccc(NC(=S)N/N=C/c2ccc3ccccc3c2)cc1
inhibition [1]: 29.3%

COc1cc(/C=N/NC(=S)Nc2ccc(C)cc2)cc(OC)c1OC
inhibition [1]: 0%

COc1ccc(/C=N/NC(=S)Nc2ccc(C)cc2)cc1
inhibition [1]: 8.9%

S=C(N/N=C/c1cccc2ccccc12)Nc1cccc2ccccc12
inhibition [1]: 10.3%

Cc1ccc(NC(=S)N/N=C/c2ccccc2[N+](=O)[O-])cc1
inhibition [1]: 21.6%

COc1ccc(/C=N/NC(=S)Nc2ccc(C)cc2)cc1OC
inhibition [1]: 6.6%

S=C(N/N=C/c1ccc2ccccc2c1)Nc1cccc2ccccc12
inhibition [1]: 67.7% | IC50 [2]: 23.7 µM

Cc1ccc(NC(=S)N/N=C/c2ccc(N(C)C)cc2)cc1
inhibition [1]: 35.4%

COc1ccc(NC(=S)N/N=C/c2ccc(OC)c(OC)c2)cc1
inhibition [1]: 0%

Cc1ccc(/C=N/NC(=S)Nc2ccc(C)cc2)cc1
inhibition [1]: 0.7%

COc1ccc(NC(=S)N/N=C/c2cc(OC)ccc2OC)cc1
inhibition [1]: 0%

COc1ccc(NC(=S)N/N=C/c2ccc(Cl)cc2)cc1
inhibition [1]: 1%

COc1ccc(NC(=S)N/N=C/c2ccc(O)c(OC)c2)cc1
inhibition [1]: 6.6%

Cc1ccc(NC(=S)N/N=C/c2ccccc2)cc1
inhibition [1]: 16.6%

Cc1ccc(NC(=S)N/N=C/c2ccc3c(c2)OCO3)cc1
inhibition [1]: 25.9%

CN(C)c1ccc(/C=N/NC(=S)Nc2cccc3ccccc23)cc1
inhibition [1]: 51.6%

Cc1ccc(NC(=S)N/N=C/c2cccc3ccccc23)cc1
inhibition [1]: 33.7%

COc1cc(/C=N/NC(=S)Nc2cccc3ccccc23)cc(OC)c1OC
inhibition [1]: 0%

COc1ccc(NC(=S)N/N=C/c2ccc(-c3ccccc3)cc2)cc1
inhibition [1]: 41.2%

COc1ccc(NC(=S)N/N=C/c2ccc(Cl)c(Cl)c2)cc1
inhibition [1]: 21.4%

COc1ccc(NC(=S)N/N=C/c2cc(OC)c(OC)c(OC)c2)cc1
inhibition [1]: 0%

O=[N+]([O-])c1ccccc1/C=N/NC(=S)Nc1cccc2ccccc12
inhibition [1]: 52.4%

COc1ccc(NC(=S)N/N=C/c2ccccc2[N+](=O)[O-])cc1
inhibition [1]: 0%

COc1ccc(OC)c(/C=N/NC(=S)Nc2ccc(C)cc2)c1
inhibition [1]: 2.8%

COc1ccc(NC(=S)N/N=C/c2ccc3c(c2)OCO3)cc1
inhibition [1]: 0%

S=C(N/N=C/c1ccc(Cl)c(Cl)c1)Nc1cccc2ccccc12
inhibition [1]: 83.7% | IC50 [2]: 13.4 µM

Cc1ccc(NC(=S)N/N=C/c2ccc(-c3ccccc3)cc2)cc1
inhibition [1]: 26.3%

S=C(N/N=C/c1ccc2c(c1)OCO2)Nc1cccc2ccccc12
inhibition [1]: 62.6% | IC50 [2]: 17.8 µM

S=C(N/N=C/c1ccc(Cl)cc1)Nc1cccc2ccccc12
inhibition [1]: 0%

COc1cc(/C=N/NC(=S)Nc2cccc3ccccc23)ccc1O
inhibition [1]: 0%

COc1ccc(OC)c(/C=N/NC(=S)Nc2cccc3ccccc23)c1
inhibition [1]: 44.2%

COc1ccc(NC(=S)N/N=C/c2ccc([N+](=O)[O-])cc2)cc1
inhibition [1]: 64.4% | IC50 [2]: 15.1 µM

Cc1ccc(NC(=S)N/N=C/c2ccc([N+](=O)[O-])cc2)cc1
inhibition [1]: 37.2%

COc1ccc(NC(=S)N/N=C/c2ccc(N(C)C)cc2)cc1
inhibition [1]: 3.9%

COc1ccc(NC(=S)N/N=C/c2ccc3ccccc3c2)cc1
inhibition [1]: 23.7%

COc1ccc(/C=N/NC(=S)Nc2cccc3ccccc23)cc1OC
inhibition [1]: 64.5% | IC50 [2]: 18.2 µM

Cc1ccc(NC(=S)N/N=C/c2ccc(Cl)cc2)cc1
inhibition [1]: 4.9%

COc1ccc(NC(=S)N/N=C/c2ccc(C)cc2)cc1
inhibition [1]: 0%

COc1ccc(/C=N/NC(=S)Nc2ccc(OC)cc2)cc1
inhibition [1]: 0%

COc1ccc(NC(=S)N/N=C/c2cccc3ccccc23)cc1
inhibition [1]: 22.7%

S=C(N/N=C/c1ccccc1)Nc1cccc2ccccc12
inhibition [1]: 58.1%

COc1ccc(/C=N/NC(=S)Nc2cccc3ccccc23)cc1
inhibition [1]: 22.6%

Cc1ccc(NC(=S)N/N=C/c2ccc(Cl)c(Cl)c2)cc1
inhibition [1]: 23.4%

COc1cc(/C=N/NC(=S)Nc2ccc(C)cc2)ccc1O
inhibition [1]: 8.8%
